Converted amounts (≈) assume the structure as drawn. “And” between values parts separate entries of the source, which are not always exact repeats. Equal entries are not always repeated. Where two headings read alike, the source gives them in different places.
How the values were obtained:
[1] = tested on: H. pylori ATCC 43504; experiment: Broth dilution bioassay MIC/MBC, ATCC 43504; assay type: cell-based; settings: Helicobacter pylori; for MIC: ATCC43504, 48 h; for MBC: ATCC43504, 72 h
[2] = tested on: H. pylori ATCC 51932; experiment: Broth dilution bioassay MIC/MBC, ATCC 51932; assay type: cell-based; settings: Helicobacter pylori; for MIC: ATCC51932, 48 h; for MBC: ATCC51932, 72 h
[3] = tested on: H. pylori OX.22; experiment: Broth dilution bioassay MIC/MBC, OX.22; assay type: cell-based; settings: Helicobacter pylori; for MBC: OX.22, 72 h; for MIC: OX.22, 48 h
[4] = tested on: H. pylori OX.63; experiment: Broth dilution bioassay MIC/MBC, OX.63; assay type: cell-based, Helicobacter pylori; settings: for MBC: OX.63, 72 h; for MIC: H. pylori OX.63, broth dilution, 48 h
[5] = tested on: H. pylori OX.64; experiment: Broth dilution bioassay MIC/MBC, OX.64; assay type: cell-based, Helicobacter pylori; settings: for MIC: H. pylori OX.64, broth dilution, 48 h; for MBC: OX.64, 72 h
[6] = tested on: H. pylori OX.67; experiment: Broth dilution bioassay MIC/MBC, OX.67; assay type: cell-based, Helicobacter pylori; settings: for MIC: H. pylori OX.67, broth dilution, 48 h; for MBC: OX.67, 72 h
[7] = tested on: H. pylori OX.83; experiment: Broth dilution bioassay MIC/MBC, OX.83; assay type: cell-based, Helicobacter pylori; settings: for MIC: H. pylori OX.83, broth dilution, 48 h; for MBC: OX.83, 72 h
[8] = Sulforhodamine cytotoxicity assay, MCF7; assay type: cell-based; settings: human, MCF7 cells
In short: (§1)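 Cells were grown in EMEM with 10% FBS, 2 mM L-glutamine, 20 mM HEPES and antibiotics at 37 °C, 5% CO2. Passages were 4–20 for HeLa, MCF7 and Jurkat, and 2–5 for fibroblasts. Seeding per well for 24 h: HeLa 5×10^3, MCF7 and fibroblast 10^4, Jurkat 5×10^4. Test compound (0–200 mg/L, in DMSO) was added for 48 h. Cells were fixed with cold TCA, stained with 0.2% SRB, solubilised in 10 mM Tris and read at 492 nm. Camptothecin was the positive control. Triplicates, three independent experiments.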

[9] = Sulforhodamine cytotoxicity assay, Jurkat; assay type: cell-based; settings: human, Jurkat cells
In short: as §1

[10] = Sulforhodamine cytotoxicity assay, HeLa; assay type: cell-based; settings: human, HeLa cells
In short: as §1

[11] = Sulforhodamine cytotoxicity assay, fibroblast; assay type: cell-based; settings: human, fibroblast cells derived from human foreskins
In short: as §1

[12] = Sulforhodamine cytotoxicity assay, text summary over four cell lines; assay type: cell-based; settings: human
In short: as §1

[13] = tested on: test strains of H. pylori; experiment: Broth dilution bioassay MIC/MBC, text summary over test strains; assay type: cell-based; settings: Helicobacter pylori
[14] = tested on: H. pylori ATCC 43504; experiment: Time-killing assay; assay type: cell-based, Helicobacter pylori
In short: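 H. pylori ATCC 43504 in 10% NBS-supplemented Brucella broth in 96-well plates, by broth microdilution. Inoculum suspension 5×10^6 CFU/mL; DMSO final ≤2.5%. Test compound was used at concentrations from MIC to MBC, alongside an untreated control. Viability was counted by plate colony count at 0, 6, 12, 18, 24, 36 and 48 h.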

[15] = tested on: H. pylori ATCC 43504 biofilm formation; experiment: Biofilm formation inhibitory assay; assay type: cell-based, Helicobacter pylori; settings: 48 h
[16] = tested on: H. pylori ATCC 43504; experiment: Effect on morphology; assay type: cell-based, Helicobacter pylori
[17] = target: H. pylori ATCC 43504 urease (Helicobacter pylori, UniProt P69996); experiment: Urease inhibition, salicylate-hypochlorite method; assay type: biochemical; settings: for slope ± SE: slope of dose-response curve of percentage of urease inhibition
Sequence of H. pylori ATCC 43504 urease (P69996 whole entry): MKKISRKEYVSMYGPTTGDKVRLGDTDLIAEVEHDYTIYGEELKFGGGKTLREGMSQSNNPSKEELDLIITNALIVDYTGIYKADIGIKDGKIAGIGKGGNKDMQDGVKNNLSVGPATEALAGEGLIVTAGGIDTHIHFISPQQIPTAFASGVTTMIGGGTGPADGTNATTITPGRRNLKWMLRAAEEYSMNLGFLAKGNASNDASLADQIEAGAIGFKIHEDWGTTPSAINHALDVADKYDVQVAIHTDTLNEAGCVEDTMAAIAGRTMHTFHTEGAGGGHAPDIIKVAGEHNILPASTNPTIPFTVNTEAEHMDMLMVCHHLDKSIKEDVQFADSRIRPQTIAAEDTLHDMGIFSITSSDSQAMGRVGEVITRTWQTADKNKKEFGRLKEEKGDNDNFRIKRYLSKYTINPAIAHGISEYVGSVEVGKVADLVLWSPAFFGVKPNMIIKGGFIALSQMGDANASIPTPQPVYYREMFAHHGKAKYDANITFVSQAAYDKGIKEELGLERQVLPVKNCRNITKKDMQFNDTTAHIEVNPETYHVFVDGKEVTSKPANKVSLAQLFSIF
Sequence of H. pylori ATCC 43504 urease (P14916 whole entry partner): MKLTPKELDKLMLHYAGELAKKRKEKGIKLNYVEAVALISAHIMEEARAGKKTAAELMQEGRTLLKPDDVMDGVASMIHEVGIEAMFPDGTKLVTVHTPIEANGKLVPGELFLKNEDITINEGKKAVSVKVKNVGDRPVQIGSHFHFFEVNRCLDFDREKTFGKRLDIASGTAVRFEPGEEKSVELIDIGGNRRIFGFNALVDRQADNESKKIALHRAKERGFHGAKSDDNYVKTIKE
In short: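 Crude H. pylori ATCC 43504 urease, 0.25 μg (0.04 U), in EDTA–sodium phosphate buffer pH 7.3, was preincubated with test compound at 37 °C for 90 min at 50 rpm. Urea solution (10 mM, as added) was then incubated for 30 min. Ammonia was measured by the salicylate–nitroprusside/alkaline hypochlorite method at 625 nm. Thiourea was the reference inhibitor. IC50 is molar. Triplicates, three independent experiments.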

[18] = Helicobacter pylori, OX.64, 48 h
[19] = Helicobacter pylori, OX.67, 48 h
[20] = Helicobacter pylori, OX.83, 48 h
[21] = Helicobacter pylori, OX.63, 48 h

Row | Compound | MIC [1] [µg/mL] | MBC [1] [µg/mL] | MIC [2] [µg/mL] | MBC [2] [µg/mL] | MBC [3] [µg/mL] | MBC ([4]; Helicobacter pylori) [µg/mL] | MIC [5, 18] [µg/mL] | MBC ([5]; Helicobacter pylori) [µg/mL] | MIC [6, 19] [µg/mL] | MBC ([6]; Helicobacter pylori) [µg/mL] | MIC [7, 20] [µg/mL] | MBC ([7]; Helicobacter pylori) [µg/mL] | CC50 at 48 h [8] [µg/mL] | CC50 at 48 h [9] [µg/mL] | CC50 at 48 h [10] [µg/mL] | CC50 at 48 h [11] [µg/mL] | CC50 at 48 h [12] [µg/mL] | MIC [3] [µg/mL] | MIC [4, 21] [µg/mL] | slope ± SE [17] | also measured
1 | CC[C@H]1OC(=O)[C@H](C)[C@@H](O[C@H]2C[C@@](C)(OC)[C@@H](O)[C@H](C)O2)[C@H](C)[C@@H](O[C@@H]2O[C@H](C)C[C@H](N(C)C)[C@H]2O)[C@](C)(O)C[C@@H](C)C(=O)[C@H](C)[C@@H](O)[C@]1(C)O [erythromycin] | 0.063 (≈ 0.0858 µM) | 0.125 (≈ 0.17 µM) | 0.063 (≈ 0.0858 µM) | 0.125 (≈ 0.17 µM) | 128 (≈ 174 µM) | 128 (≈ 174 µM) | 16 to 32 (≈ 21.8 to 43.6 µM) | 128 (≈ 174 µM) | 64 (≈ 87.2 µM) | 128 (≈ 174 µM) | 64 (≈ 87.2 µM) | 128 (≈ 174 µM) |  |  |  |  |  |  |  |  | 
2 | CC[C@@]1(O)C(=O)OCc2c1cc1n(c2=O)Cc2cc3ccccc3nc2-1 [camptothecin, reference compound] |  |  |  |  |  |  |  |  |  |  |  |  | 0.005 (≈ 0.0144 µM) | 0.005 (≈ 0.0144 µM) | 0.89 (≈ 2.55 µM) | 1.57 (≈ 4.51 µM) | 0.005 to 1.57 (≈ 0.0144 to 4.51 µM) |  |  |  | 
3 | O=C(O)c1ccc(O)c(O)c1 [PCA, protocatechuic acid] | 250 (≈ 1620 µM) | 1500 (≈ 9730 µM) | 250 (≈ 1620 µM) | 1500 (≈ 9730 µM) | 1500 (≈ 9730 µM) | 1500 (≈ 9730 µM) | 250 (≈ 1620 µM) | 1500 (≈ 9730 µM) | 250 (≈ 1620 µM) | 1500 (≈ 9730 µM) | 250 (≈ 1620 µM) | 1500 (≈ 9730 µM) | > 200 | > 200 | > 200 | > 200 | > 200 | 250 (≈ 1620 µM) | 250 (≈ 1620 µM) | 2.00 ± 0.075 | MIC ([13]; ATCC51932): 250 µg/mL (≈ 1620 µM); reduction of viability ([14]; at the MIC, 36 h): ~2 log10; reduction of viability ([14]; four times the MIC, 48 h): ~6 log10; antibiofilm activity ([15]; at test concentrations (sub-MICs)): did not show antibiofilm activity; conversion to the coccoid form ([16]; 500 mg/L): not significantly different from that in the control group; conversion to the coccoid form ([16]; 1000 mg/L): 12%; IC50 [17]: 486 µM
4 | NC(N)=S [thiourea, reference compound] |  |  |  |  |  |  |  |  |  |  |  |  |  |  |  |  |  |  |  | 1.79 ± 0.093 | IC50 ([17]; read-out: IC50 (95% CL), urease crude, preincubation 90 min, pH 7.3): 573 µM
5 | CC[C@H]1OC(=O)[C@H](C)[C@@H](O[C@H]2C[C@@](C)(OC)[C@@H](O)[C@H](C)O2)[C@H](C)[C@@H](O[C@@H]2O[C@H](C)C[C@H](N(C)C)[C@H]2O)[C@](C)(O)C[C@@H](C)CN(C)[C@H](C)[C@@H](O)[C@]1(C)O [azithromycin] | 0.5 (≈ 0.668 µM) | 1 (≈ 1.34 µM) | 0.5 (≈ 0.668 µM) | 1 (≈ 1.34 µM) | 1 (≈ 1.34 µM) | 128 (≈ 171 µM) | 16 to 32 (≈ 21.4 to 42.7 µM) | 128 (≈ 171 µM) | 64 (≈ 85.4 µM) | 128 (≈ 171 µM) | 64 (≈ 85.4 µM) | 128 (≈ 171 µM) |  |  |  |  |  | 0.5 (≈ 0.668 µM) | 32 to 64 (≈ 42.7 to 85.4 µM) |  | MIC [4]: 32 µg/mL (≈ 42.7 µM); MIC [5]: 16 µg/mL (≈ 21.4 µM); MIC [6]: 32 µg/mL (≈ 42.7 µM); MIC [7]: 32 µg/mL (≈ 42.7 µM); MIC [13]: 16 to 32 µg/mL (≈ 21.4 to 42.7 µM)
6 | O=c1c(O)c(-c2cc(O)c(O)c(O)c2)oc2cc(O)cc(O)c12 [MCT, myricetin] | 150 (≈ 471 µM) | 1250 (≈ 3930 µM) | 150 (≈ 471 µM) | 1250 (≈ 3930 µM) | 1250 (≈ 3930 µM) | 1250 (≈ 3930 µM) | 150 (≈ 471 µM) | 1250 (≈ 3930 µM) | 150 (≈ 471 µM) | 1250 (≈ 3930 µM) | 150 (≈ 471 µM) | 1250 (≈ 3930 µM) | 31.7 (≈ 99.6 µM) | 7.61 (≈ 23.9 µM) | 36.8 (≈ 116 µM) | 76.1 (≈ 239 µM) | 7.61 to 76.1 (≈ 23.9 to 239 µM) | 150 (≈ 471 µM) | 150 (≈ 471 µM) | 2.26 and 2.26 ± 0.070 | MBC [13]: 1250 µg/mL (≈ 3930 µM); MIC ([13]; ATCC51932): 150 µg/mL (≈ 471 µM); reduction of viability ([14]; at the MIC, 24 h): ~2.7 log10; reduction of viability ([14]; eight times the MIC, 36 h): ~4.2 log10; reduction of biofilm formation ([15]; 1/2 × MIC (NRG 50 mg/L, MCT 75 mg/L)): 39.5%; conversion to the coccoid form ([16]; 500 mg/L): 15%; conversion to the coccoid form ([16]; 1000 mg/L): 79%; IC50 [17]: 63 µM; concentration of complete inhibition of urease ([17]; Figure 5): 0.402 mM
